Legend:
NIH-3T3 cells = test: Scratch test, TGF-β1-induced cell migration; assay type: cell-based, mouse; settings: TGF-β1 5 ng/ml, 48 h; vs TGF-β1 group
Outline: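 NIH-3T3 fibroblasts were seeded in 12-well format, cultured 24 h, then scratched. After 24 h synchronisation, TGF-β1 (5 ng/ml) was added with test compound, SB431542 or a reference drug, and incubated 48 h. Wounds were photographed under an inverted microscope at 0, 24 and 48 h after drug addition.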

[1] = cited from earlier work
[2] = Lung tissue distribution study; assay type: in vivo, rat
Outline: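 Male Sprague–Dawley rats (200 ± 20 g), fasted 12 h. Dose 10 mg/kg as Sal B, given either as dry powder or as iv solution. Powder was insufflated intratracheally under chloral hydrate anaesthesia (three 1.5 ml air pushes). Lungs were collected at 0.033–12 h (9 time points, n = 3 each) and homogenised 1:5 (g/ml) in iced saline. Homogenates were processed as for plasma and quantified by UPLC-MS/MS.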

[3] = Preliminary pharmacokinetic study in plasma; assay type: in vivo, rat
Outline: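 Male Sprague–Dawley rats (200 ± 20 g, n = 6/group). Dose 10 mg/kg as Sal B, by intratracheal powder insufflation or iv solution. Suborbital blood was taken into heparin at 0.033–12 h, and plasma was spun 10 min at 4 °C. Ascorbic acid, internal standard and HCl were added, then ethyl acetate extraction. Dried extract was reconstituted in methanol-water 80:20 for UPLC-MS/MS; parameters came from concentration-time data.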

[4] = system: bleomycin-induced rat model of IPF; test: Preliminary pharmacodynamics in bleomycin-induced rat model of IPF; assay type: in vivo; settings: Day 29, vs bleo group; same dosing
Outline: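 Male Sprague–Dawley rats under chloral hydrate anaesthesia received intratracheal bleomycin (5 mg/kg in 0.1 ml saline), then were held upright and rotated 5 min; controls got saline. From day 1, test powder was insufflated at 10 mg/kg as Sal B once daily for 28 d. Comparators: same dose iv, reference drug intragastric 31.5 mg/kg, or air. On day 29, right lung lavaged (3× cold saline); left lung stored −80 °C for Hyp.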

[5] = system: NIH-3T3 mouse embryonic fibroblasts; test: MTT assay; assay type: cell-based; settings: NIH3T3, 48 h
Outline: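 NIH-3T3 cells were grown in high-glucose DMEM with 10% FBS and penicillin/streptomycin at 37 °C, 5% CO2, in 96-well format. Test compound was given at 25–200 µg/ml and a reference drug at 0.25–10 µM, for 48 h. MTT (5 mg/ml) was added for 4 h, dissolved in DMSO, and absorbance read at 490 nm.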

[6] = Sal B in rat lung tissue, 10 mg/kg as Sal B, iv solution or pulmonary DPI, n = 3
[7] = male, Sprague-Dawley, rat, lung tissue, iv, 10 mg/kg
[8] = Sal B in rat plasma, 10 mg/kg as Sal B, iv solution or pulmonary DPI, n = 6
[9] = male, Sprague-Dawley, rat, plasma, iv, 10 mg/kg

| Compound | effect on TGF-β1-induced cell migration (NIH-3T3 cells) | Hyp content in lung tissue homogenate [4] | IFN-γ content in BALF [4] | IL-1β content in BALF [4] | IL-4 content in BALF [4] | IL-6 content in BALF [4] | IL-18 content in BALF [4] | MDA content in lung tissue homogenate [4] | SOD activity in lung tissue homogenate [4] | TGF-β1 protein content in BALF [4] | serum MPO content [4] | also measured |
| --- | --- | --- | --- | --- | --- | --- | --- | --- | --- | --- | --- | --- |
| NC(=O)c1ccc(-c2nc(-c3ccc4c(c3)OCO4)c(-c3ccccn3)[nH]2)cc1 [SB431542] | significantly inhibited | – | – | – | – | – | – | – | – | – | – | – |
| O=C(/C=C/c1ccc(O)c2c1[C@H](C(=O)O[C@H](Cc1ccc(O)c(O)c1)C(=O)O)[C@@H](c1ccc(O)c(O)c1)O2)O[C@H](Cc1ccc(O)c(O)c1)C(=O)O [Sal B, Salvianolic acid B] | – | significantly lower | not significantly different | significantly decreased | not significantly different | significantly decreased | significantly decreased | significantly reduced | increased significantly | significantly decreased | significantly reduced | absolute bioavailability of Sal B in previous studies [1]: 19.15%±7.44%; AUC0-∞ [2, 6]: 1898.5 ± 134.03 ng·h/g; Cmax [2, 6]: 13,150.38±619.02 ng/g; Lz [2, 6]: 0.77 ± 0.04 h⁻¹; Cmax [2, 7]: 13200 ng/g; MRT [2, 7]: 11.4 min; Tmax [2, 7]: 1.98 min; half-life [2, 7]: 54 ± 3 min; Cl/F [3, 8]: 41.5 ± 7.83 mL/min/kg; Lz (elimination of phase slope) [3, 8]: 0.45 ± 0.07 h⁻¹; Vz/F [3, 8]: 5.62 ± 1.47 L/kg; AUC(0-inf) [3, 9]: 6550 ± 1490 ng·h/mL; Cmax [3, 9]: 16400 ng/mL; MRT [3, 9]: 49.8 ± 6 min; Tmax [3, 9]: 1.98 min; half-life [3, 9]: 93.6 ± 16.8 min |
| COC(=O)c1ccc2c(c1)NC(=O)/C2=C(\Nc1ccc(N(C)C(=O)CN2CCN(C)CC2)cc1)c1ccccc1 [nidanib, nintedanib, reference compound] | significantly inhibited the migration of NIH-3T3 cells in a concentration dependent manner | significantly lower | significantly increased(P < 0.01) | significantly decreased | significantly decreased | significantly decreased | significantly decreased | significantly reduced | increased significantly | significantly decreased | significantly reduced | concentration with no significant effect on cell viability [5]: < 1000 nM |

From PMC9237582 (Asian Journal of Pharmaceutical Sciences, 2022)
